Tests used:
HCT-116 = test: Anticancer activity against human HCT-116 cells assessed as cell doubling measured for 72 hrs by DAPI staining based analysis; type: functional
GCT = test: Anticancer activity against human GCT cells assessed as cell doubling measured for 72 hrs by DAPI staining based analysis; type: functional
SW48 = test: Anticancer activity against human SW48 cells assessed as cell doubling measured for 72 hrs by DAPI staining based analysis; type: functional
COLO 205 = test: Antitumor activity against human COLO 205 cells in xenograft model assessed as difference between median time to endpoint time of treated versus control group at 62.5 mg/kg; type: functional
A-431 = test: Anticancer activity against human A-431 cells assessed as cell doubling measured for 72 hrs by DAPI staining based analysis; type: functional
MDA-MB-468 = test: Anticancer activity against human MDA-MB-468 cells assessed as cell growth inhibition measured after 72 hrs by DAPI staining based analysis; type: functional
[1] = molecular target: Centromere-associated protein E (Mus musculus, UniProt Q6RT24); test: Binding affinity to wild-type mouse CENP-E assessed as inhibition constant
Centromere-associated protein E (Mus musculus, UniProt Q6RT24), sequence (Q6RT24 whole entry): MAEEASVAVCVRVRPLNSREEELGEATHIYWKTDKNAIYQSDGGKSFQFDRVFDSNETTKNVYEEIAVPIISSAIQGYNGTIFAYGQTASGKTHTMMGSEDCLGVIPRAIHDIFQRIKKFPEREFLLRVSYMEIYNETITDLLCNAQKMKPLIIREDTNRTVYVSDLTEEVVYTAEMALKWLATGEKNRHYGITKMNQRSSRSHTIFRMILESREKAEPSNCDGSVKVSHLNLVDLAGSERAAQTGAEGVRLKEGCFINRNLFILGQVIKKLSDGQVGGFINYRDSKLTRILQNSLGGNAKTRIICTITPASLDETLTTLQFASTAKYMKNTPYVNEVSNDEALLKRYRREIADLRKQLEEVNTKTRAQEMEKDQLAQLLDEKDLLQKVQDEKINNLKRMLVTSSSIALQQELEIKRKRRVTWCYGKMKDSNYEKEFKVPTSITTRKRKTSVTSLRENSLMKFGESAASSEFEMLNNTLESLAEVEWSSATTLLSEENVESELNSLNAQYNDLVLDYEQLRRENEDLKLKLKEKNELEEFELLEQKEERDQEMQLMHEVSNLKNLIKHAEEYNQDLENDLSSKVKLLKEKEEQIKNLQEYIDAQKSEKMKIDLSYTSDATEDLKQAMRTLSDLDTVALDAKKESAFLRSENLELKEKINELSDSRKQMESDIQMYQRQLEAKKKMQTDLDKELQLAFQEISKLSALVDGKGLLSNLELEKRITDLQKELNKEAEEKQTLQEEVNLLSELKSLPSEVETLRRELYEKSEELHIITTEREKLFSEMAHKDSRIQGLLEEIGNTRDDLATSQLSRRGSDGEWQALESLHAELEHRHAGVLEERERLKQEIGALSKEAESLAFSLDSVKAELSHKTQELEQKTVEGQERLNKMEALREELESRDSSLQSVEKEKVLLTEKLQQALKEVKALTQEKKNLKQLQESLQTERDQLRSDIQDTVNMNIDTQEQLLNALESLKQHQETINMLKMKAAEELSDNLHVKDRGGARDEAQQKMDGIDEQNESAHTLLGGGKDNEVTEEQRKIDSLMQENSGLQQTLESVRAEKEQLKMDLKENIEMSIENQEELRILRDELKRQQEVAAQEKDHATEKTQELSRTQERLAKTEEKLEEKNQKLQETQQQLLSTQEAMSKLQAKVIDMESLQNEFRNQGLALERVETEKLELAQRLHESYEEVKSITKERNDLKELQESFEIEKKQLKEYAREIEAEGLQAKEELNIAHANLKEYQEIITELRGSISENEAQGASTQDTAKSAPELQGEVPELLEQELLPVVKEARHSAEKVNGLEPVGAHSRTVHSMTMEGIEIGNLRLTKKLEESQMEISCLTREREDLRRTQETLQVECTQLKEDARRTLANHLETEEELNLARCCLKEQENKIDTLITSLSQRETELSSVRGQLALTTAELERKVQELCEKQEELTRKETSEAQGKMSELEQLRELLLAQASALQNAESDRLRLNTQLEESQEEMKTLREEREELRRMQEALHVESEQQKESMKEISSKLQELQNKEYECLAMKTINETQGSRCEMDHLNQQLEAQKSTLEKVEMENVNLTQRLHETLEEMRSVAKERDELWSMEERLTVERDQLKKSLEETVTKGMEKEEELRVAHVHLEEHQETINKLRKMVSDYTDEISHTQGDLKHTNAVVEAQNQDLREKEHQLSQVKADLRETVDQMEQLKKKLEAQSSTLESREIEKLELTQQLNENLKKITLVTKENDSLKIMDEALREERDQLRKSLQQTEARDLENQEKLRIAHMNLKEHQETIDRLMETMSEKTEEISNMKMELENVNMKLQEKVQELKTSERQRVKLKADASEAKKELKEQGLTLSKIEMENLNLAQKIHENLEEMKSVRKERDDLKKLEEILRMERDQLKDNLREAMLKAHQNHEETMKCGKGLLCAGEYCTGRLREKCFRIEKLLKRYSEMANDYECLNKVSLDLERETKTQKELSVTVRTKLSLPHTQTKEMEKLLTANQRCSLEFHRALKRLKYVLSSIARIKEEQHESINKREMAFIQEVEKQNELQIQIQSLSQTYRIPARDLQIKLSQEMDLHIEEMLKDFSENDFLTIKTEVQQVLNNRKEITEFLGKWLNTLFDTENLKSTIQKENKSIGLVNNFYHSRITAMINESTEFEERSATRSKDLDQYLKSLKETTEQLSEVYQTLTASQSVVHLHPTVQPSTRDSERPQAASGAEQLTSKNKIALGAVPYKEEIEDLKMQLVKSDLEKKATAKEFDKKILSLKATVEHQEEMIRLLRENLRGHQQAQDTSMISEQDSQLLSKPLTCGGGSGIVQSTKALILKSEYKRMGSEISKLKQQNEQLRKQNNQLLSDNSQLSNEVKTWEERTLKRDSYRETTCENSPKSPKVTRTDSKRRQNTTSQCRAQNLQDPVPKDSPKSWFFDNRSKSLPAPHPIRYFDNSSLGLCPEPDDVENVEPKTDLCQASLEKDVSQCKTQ

SF-295 [2] = test: Anticancer activity against human SF-295 cells assessed as cell growth inhibition measured after 72 hrs by DAPI staining based analysis; type: functional
RKO = test: Anticancer activity against human RKO cells assessed as cell doubling measured for 72 hrs by DAPI staining based analysis; type: functional
BC-3 = test: Anticancer activity against human BC-3 cells assessed as cell doubling measured for 72 hrs by DAPI staining based analysis; type: functional
SNB-75 = test: Anticancer activity against human SNB-75 cells assessed as cell growth inhibition measured after 72 hrs by DAPI staining based analysis; type: functional
AGS = test: Anticancer activity against human AGS cells assessed as cell growth inhibition measured after 72 hrs by DAPI staining based analysis; type: functional
Procedure, shortened: (§1)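 Cells were seeded and, after 24 h, DNA content was read as T0. Cells were then exposed to varying drug concentrations for a further 72 h (T72). Fixed cells were DAPI-stained and DNA content measured by automated imaging. T72 values were normalized to T0. GI50 is the concentration giving 50% growth inhibition between T0 and Ymax, obtained by curve fitting.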

MC-IXC = test: Anticancer activity against human MC-IXC cells assessed as cell doubling measured for 72 hrs by DAPI staining based analysis; type: functional
MCF7 = test: Antitumor activity against human MCF7 cells in xenograft model assessed as difference between median time to endpoint time of treated versus control group at 125 mg/kg; type: functional
OVCAR-3 = test: Anticancer activity against human OVCAR-3 cells assessed as cell doubling measured for 72 hrs by DAPI staining based analysis; type: functional
A204 = test: Anticancer activity against human A204 cells assessed as cell growth inhibition measured after 72 hrs by DAPI staining based analysis; type: functional; procedure, shortened: as §1
SR = test: Anticancer activity against human SR cells assessed as cell doubling measured for 72 hrs by DAPI staining based analysis; type: functional
SCC-4 = test: Anticancer activity against human SCC-4 cells assessed as cell growth inhibition measured after 72 hrs by DAPI staining based analysis; type: functional
ACHN = test: Anticancer activity against human ACHN cells assessed as cell doubling measured for 72 hrs by DAPI staining based analysis; type: functional
SF-295 [3] = test: Anticancer activity against human SF-295 cells assessed as cell doubling measured for 72 hrs by DAPI staining based analysis; type: functional
HEC-1B cell line = test: Anticancer activity against human HEC-1B cells assessed as cell growth inhibition measured after 72 hrs by DAPI staining based analysis; type: functional
COLO-320-HSR = test: Anticancer activity against human COLO 320HSR cells assessed as cell growth inhibition measured after 72 hrs by DAPI staining based analysis; type: functional
Procedure, shortened: (§2)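 Cells were seeded, and DNA content at 24 h after seeding (T0) was read by imaging of fixed, DAPI-stained cells. Cells were then exposed to a range of drug concentrations for a further 72 h (T72) and DNA content was read again. T72 values were normalized to T0, and GI50 was taken from curve fits as the concentration giving 50% growth inhibition relative to T0 and Ymax.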

SCaBER = test: Anticancer activity against human SCaBER cells assessed as cell doubling measured for 72 hrs by DAPI staining based analysis; type: functional
A498 = test: Anticancer activity against human A498 cells assessed as cell growth inhibition measured after 72 hrs by DAPI staining based analysis; type: functional; procedure, shortened: as §1
BPH-1 = test: Anticancer activity against human BPH-1 cells assessed as cell doubling measured for 72 hrs by DAPI staining based analysis; type: functional
FaDu = test: Anticancer activity against human FaDu cells assessed as cell growth inhibition measured after 72 hrs by DAPI staining based analysis; type: functional
Procedure, shortened: (§3)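 Cells seeded, DAPI-stained DNA content of fixed cells read by imaging 24 h after seeding (T0), and again after a further 72 h exposure to a range of drug concentrations (T72). T72 values were normalized to T0. Curve fits gave the concentration producing 50% growth inhibition relative to T0 and Ymax (GI50).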

HOS = test: Anticancer activity against human HOS cells assessed as cell growth inhibition measured after 72 hrs by DAPI staining based analysis; type: functional
NCI-H630 = test: Anticancer activity against human NCI-H630 cells assessed as cell growth inhibition measured after 72 hrs by DAPI staining based analysis; type: functional
SW948 = test: Anticancer activity against human SW948 cells assessed as cell doubling measured for 72 hrs by DAPI staining based analysis; type: functional
C-33-A = test: Anticancer activity against human C-33-A cells assessed as cell doubling measured for 72 hrs by DAPI staining based analysis; type: functional
RPMI-2650 = test: Anticancer activity against human RPMI-2650 cells assessed as cell doubling measured for 72 hrs by DAPI staining based analysis; type: functional
[4] = Anticancer activity against human NCI-H322T cells assessed as cell growth inhibition measured after 72 hrs by DAPI staining based analysis; type: functional
[5] = Binding affinity to human CENP-E T183A/K184T mutant assessed as inhibition constant
MOLT-16 = test: Anticancer activity against human MOLT-16 cells assessed as cell growth inhibition measured after 72 hrs by DAPI staining based analysis; type: functional
[6] = Anticancer activity against human BC-2 cells assessed as cell growth inhibition measured after 72 hrs by DAPI staining based analysis; type: functional; procedure, shortened: as §1
[7] = molecular target: Centromere-associated protein E (Homo sapiens, UniProt Q02224, T183A); test: Binding affinity to human CENP-E T183A mutant assessed as inhibition constant
Centromere-associated protein E (Homo sapiens, UniProt Q02224, T183A), sequence (Q02224 whole entry T183A): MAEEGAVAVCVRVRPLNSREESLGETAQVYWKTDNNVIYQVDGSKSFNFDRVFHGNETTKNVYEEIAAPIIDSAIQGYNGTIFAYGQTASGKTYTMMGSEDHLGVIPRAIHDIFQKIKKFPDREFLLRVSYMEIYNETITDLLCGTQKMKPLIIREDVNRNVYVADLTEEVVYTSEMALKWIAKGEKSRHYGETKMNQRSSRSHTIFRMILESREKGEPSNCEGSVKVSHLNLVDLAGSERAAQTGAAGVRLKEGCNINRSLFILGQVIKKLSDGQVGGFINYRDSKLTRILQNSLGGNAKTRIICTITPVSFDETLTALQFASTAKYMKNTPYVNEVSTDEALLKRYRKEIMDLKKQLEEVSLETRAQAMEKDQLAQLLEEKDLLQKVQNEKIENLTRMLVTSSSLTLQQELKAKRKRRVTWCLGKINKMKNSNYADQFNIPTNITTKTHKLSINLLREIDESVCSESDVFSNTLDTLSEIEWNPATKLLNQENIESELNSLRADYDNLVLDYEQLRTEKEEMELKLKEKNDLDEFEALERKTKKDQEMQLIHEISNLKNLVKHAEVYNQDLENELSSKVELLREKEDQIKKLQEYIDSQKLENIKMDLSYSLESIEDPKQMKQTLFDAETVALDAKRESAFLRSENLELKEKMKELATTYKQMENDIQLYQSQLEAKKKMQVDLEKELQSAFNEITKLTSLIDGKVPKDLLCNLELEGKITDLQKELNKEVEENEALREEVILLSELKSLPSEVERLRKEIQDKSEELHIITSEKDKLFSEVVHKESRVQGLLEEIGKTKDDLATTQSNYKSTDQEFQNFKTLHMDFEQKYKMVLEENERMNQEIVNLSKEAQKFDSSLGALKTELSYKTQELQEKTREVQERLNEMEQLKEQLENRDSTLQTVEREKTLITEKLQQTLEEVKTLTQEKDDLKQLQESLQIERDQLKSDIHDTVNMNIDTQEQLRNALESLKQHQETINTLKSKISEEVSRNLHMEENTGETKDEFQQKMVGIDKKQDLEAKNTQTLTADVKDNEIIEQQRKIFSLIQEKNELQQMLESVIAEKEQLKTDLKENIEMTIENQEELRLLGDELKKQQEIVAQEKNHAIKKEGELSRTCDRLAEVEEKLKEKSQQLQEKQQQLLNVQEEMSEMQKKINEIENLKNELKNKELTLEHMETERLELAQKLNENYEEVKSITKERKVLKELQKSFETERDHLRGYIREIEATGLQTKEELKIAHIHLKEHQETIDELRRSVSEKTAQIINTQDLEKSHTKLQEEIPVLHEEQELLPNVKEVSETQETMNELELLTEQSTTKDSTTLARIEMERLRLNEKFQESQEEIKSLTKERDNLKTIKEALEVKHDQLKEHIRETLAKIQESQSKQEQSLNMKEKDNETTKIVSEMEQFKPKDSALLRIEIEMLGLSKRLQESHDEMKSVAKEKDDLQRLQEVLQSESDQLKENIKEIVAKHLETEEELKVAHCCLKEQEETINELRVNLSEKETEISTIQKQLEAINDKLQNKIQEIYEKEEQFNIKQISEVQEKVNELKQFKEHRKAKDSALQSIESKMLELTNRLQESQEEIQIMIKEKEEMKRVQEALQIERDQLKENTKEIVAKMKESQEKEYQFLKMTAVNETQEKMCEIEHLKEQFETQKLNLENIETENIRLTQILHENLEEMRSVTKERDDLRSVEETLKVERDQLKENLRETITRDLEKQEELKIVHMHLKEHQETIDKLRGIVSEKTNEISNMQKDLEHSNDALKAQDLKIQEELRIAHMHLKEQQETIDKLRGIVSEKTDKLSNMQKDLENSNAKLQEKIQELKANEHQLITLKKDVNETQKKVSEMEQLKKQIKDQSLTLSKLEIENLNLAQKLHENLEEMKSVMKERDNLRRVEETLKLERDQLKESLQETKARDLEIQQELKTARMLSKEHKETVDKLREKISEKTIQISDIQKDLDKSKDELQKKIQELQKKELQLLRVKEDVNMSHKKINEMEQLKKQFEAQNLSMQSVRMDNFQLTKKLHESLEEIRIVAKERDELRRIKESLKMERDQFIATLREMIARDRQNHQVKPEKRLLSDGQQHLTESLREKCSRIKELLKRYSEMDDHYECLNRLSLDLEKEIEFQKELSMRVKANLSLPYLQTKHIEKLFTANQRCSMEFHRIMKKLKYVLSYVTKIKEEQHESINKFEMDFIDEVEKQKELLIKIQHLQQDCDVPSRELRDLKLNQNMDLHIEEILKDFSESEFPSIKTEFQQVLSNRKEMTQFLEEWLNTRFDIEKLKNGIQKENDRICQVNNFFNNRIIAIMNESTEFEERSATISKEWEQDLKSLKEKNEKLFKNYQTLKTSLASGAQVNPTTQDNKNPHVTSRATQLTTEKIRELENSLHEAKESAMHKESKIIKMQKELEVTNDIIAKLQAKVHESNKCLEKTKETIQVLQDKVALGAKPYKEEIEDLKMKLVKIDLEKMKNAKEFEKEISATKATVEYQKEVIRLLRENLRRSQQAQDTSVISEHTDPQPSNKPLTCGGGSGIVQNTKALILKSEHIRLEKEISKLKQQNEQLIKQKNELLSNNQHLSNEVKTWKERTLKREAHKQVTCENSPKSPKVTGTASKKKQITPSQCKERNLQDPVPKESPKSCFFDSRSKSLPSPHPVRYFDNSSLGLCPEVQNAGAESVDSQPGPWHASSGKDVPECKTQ

SNU-387 = test: Anticancer activity against human SNU-387 cells assessed as cell doubling measured for 72 hrs by DAPI staining based analysis; type: functional
[8] = Anticancer activity against human MJ cells assessed as cell growth inhibition measured after 72 hrs by DAPI staining based analysis; type: functional
U2OS = test: Anticancer activity against human U2OS cells assessed as cell doubling measured for 72 hrs by DAPI staining based analysis; type: functional
EKVX = test: Anticancer activity against human EKVX cells assessed as cell growth inhibition measured after 72 hrs by DAPI staining based analysis; type: functional; procedure, shortened: as §3
[9] = Anticancer activity against human C4-1 cells assessed as cell growth inhibition measured after 72 hrs by DAPI staining based analysis; type: functional; procedure, shortened: as §2

## CC(C)Oc1ccc(C(=O)N[C@H](CNC(=O)CN(C)C)Cc2ccc(-c3cn4cccc([C@H](C)O)c4n3)cc2)cc1Cl [GSK-923295A]
HCT-116
  Activity: 4.11
GCT
  Activity: 2.3
SW48
  Activity: 2.44
COLO 205
  Time: 24.9 days
A-431
  Activity: 2.95
MDA-MB-468
  GI50: 25 nM
[1]
  Ki: 67 nM
SF-295 [2]
  GI50: 35 nM
RKO
  Activity: 4.17
BC-3
  Activity: 2.65
SNB-75
  GI50: 26 nM
AGS
  GI50: 29 nM
MC-IXC
  Activity: 2.67
MCF7
  Time: 15.8 days
OVCAR-3
  Activity: 1.56
A204
  GI50: 18 nM
SR
  Activity: 2.84
SCC-4
  GI50: 28 nM
ACHN
  Activity: 2.51
SF-295 [3]
  Activity: 2.3
HEC-1B cell line
  GI50: 28 nM
COLO-320-HSR
  GI50: 153 nM
SCaBER
  Activity: 2.86
A498
  GI50: 81 nM
BPH-1
  Activity: 2.08
FaDu
  GI50: 32 nM
HOS
  GI50: 27 nM
NCI-H630
  GI50: 47 nM
SW948
  Activity: 1.9
C-33-A
  Activity: 3.13
RPMI-2650
  Activity: 3
[4]
  GI50: 25 nM
[5]
  Ki: 11 nM
MOLT-16
  GI50: 47 nM
[6]
  GI50: 45 nM
[7]
  Ki: 13 nM
SNU-387
  Activity: 1.21
[8]
  GI50: 50 nM
U2OS
  Activity: 3.08
EKVX
  GI50: 28 nM
[9]
  GI50: 42 nM

Source: ChEMBL document CHEMBL5705890, “Antitumor activity of an allosteric inhibitor of centromere-associated protein-E” (Proc Natl Acad Sci U S A, 2010)
